Active and inactive are the calls of the source. The rule behind the calls is not given here.
Experiments:
[1] = target: T1, Gamma-aminobutyric acid receptor subunit alpha-1/beta-3/gamma-2 (Rattus norvegicus) (UniProt P18508+P62813+P63079); test: Modulation of rat eGFP-fused GABA-A receptor alpha1beta3gamma2 expressed in HEK293 cells at <= 1 uM in presence of GABA by patch-clamp assay relative to control; format: cell-based
[2] = target: T2, Gamma-aminobutyric acid receptor subunit alpha-6/beta-3/delta (Rattus norvegicus) (UniProt P18506+P30191+P63079); test: Displacement of [3H]EBOB from rat GABA-A receptor alpha6beta3delta expressed in HEK293 cell membranes at 10 uM after 90 mins by liquid scintillation counting analysis relative to control
In short: (§1)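 Crude membranes from HEK 293 cells transiently Ca-phosphate-transfected with rat subunit cDNAs, harvested at 48 h. Membranes (150-200 µg protein) incubated with 3 nM [3H]EBOB in 50 mM Tris/citrate pH 7.3 plus 0.2 M NaCl. Compound up to 10 µM, final DMSO 0.1%, no GABA, 90 min at 21 °C. Bound radioligand collected by GF/C filtration and counted by scintillation.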

[3] = target: T3, Gamma-aminobutyric acid receptor subunit alpha-6/beta-3 (Rattus norvegicus) (UniProt P30191+P63079); test: Modulation of rat […] GABA-A receptor alpha6beta3 expressed in HEK293 cells up to 10 uM in presence of GABA by patch-clamp assay relative to control; format: cell-based
In short: (§2)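 Rat GABA-A subunits were transiently co-transfected with eGFP into HEK293 cells on coverslips. Fluorescent cells were recorded by whole-cell patch clamp 48 h later; bath pH 7.4, KCl/KOH pipette pH 7.2. Compound was applied at increasing concentrations up to 10 µM with the receptor-specific GABA EC20. Peak currents were fitted logistically for EC50, Hill and % modulation, as mean ± S.E.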

[4] = target: T4, Gamma-aminobutyric acid receptor subunit alpha-1/beta-3/delta (Rattus norvegicus) (UniProt P18506+P62813+P63079); test: Modulation of rat […] GABA-A receptor alpha1beta3delta expressed in HEK293 cells up to 10 uM in presence of GABA by patch-clamp assay relative to control; format: cell-based; in short: as §2
[5] = target: T5, Gamma-aminobutyric acid receptor subunit alpha-4/beta-3/gamma-2 (Rattus norvegicus) (UniProt P18508+P28471+P63079); test: Modulation of rat eGFP-fused GABA-A receptor alpha4beta3gamma2 expressed in HEK293 cells at <=1 uM in presence of GABA by patch-clamp assay relative to control; format: cell-based
[6] = target: Gamma-aminobutyric acid receptor subunit alpha-4/beta-3/delta (Rattus norvegicus, UniProt P18506+P28471+P63079); test: Modulation of rat […] GABA-A receptor alpha4beta3delta expressed in HEK293 cells in presence of GABA by patch-clamp assay; format: cell-based; in short: as §2
Gamma-aminobutyric acid receptor subunit alpha-4/beta-3/delta, sequence (P18506 whole entry): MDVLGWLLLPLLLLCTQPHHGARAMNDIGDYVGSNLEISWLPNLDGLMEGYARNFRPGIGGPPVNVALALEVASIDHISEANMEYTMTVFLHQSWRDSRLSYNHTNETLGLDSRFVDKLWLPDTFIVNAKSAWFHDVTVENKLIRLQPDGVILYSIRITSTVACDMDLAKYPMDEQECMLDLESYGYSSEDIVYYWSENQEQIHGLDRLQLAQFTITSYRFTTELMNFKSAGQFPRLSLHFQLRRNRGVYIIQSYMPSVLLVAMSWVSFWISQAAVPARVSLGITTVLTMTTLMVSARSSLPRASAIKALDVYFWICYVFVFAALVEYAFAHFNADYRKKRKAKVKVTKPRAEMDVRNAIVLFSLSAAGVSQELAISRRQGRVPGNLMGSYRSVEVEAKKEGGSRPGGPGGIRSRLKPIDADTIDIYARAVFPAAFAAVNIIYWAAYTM
Gamma-aminobutyric acid receptor subunit alpha-4/beta-3/delta, sequence (P28471 whole entry): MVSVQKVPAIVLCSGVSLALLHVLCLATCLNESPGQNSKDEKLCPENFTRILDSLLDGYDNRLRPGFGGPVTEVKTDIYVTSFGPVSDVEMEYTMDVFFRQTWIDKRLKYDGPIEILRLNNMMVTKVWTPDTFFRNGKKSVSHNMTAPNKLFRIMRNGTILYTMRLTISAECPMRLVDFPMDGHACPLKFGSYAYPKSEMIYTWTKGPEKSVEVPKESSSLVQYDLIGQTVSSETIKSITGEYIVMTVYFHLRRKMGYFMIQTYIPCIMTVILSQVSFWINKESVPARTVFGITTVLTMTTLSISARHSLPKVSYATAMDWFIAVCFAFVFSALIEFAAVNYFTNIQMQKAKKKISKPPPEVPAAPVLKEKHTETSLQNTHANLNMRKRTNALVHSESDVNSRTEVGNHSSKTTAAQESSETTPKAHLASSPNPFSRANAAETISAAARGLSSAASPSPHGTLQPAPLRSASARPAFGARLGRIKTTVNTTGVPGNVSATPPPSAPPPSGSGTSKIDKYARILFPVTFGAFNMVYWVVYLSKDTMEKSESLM
Gamma-aminobutyric acid receptor subunit alpha-4/beta-3/delta, sequence (P63079 whole entry): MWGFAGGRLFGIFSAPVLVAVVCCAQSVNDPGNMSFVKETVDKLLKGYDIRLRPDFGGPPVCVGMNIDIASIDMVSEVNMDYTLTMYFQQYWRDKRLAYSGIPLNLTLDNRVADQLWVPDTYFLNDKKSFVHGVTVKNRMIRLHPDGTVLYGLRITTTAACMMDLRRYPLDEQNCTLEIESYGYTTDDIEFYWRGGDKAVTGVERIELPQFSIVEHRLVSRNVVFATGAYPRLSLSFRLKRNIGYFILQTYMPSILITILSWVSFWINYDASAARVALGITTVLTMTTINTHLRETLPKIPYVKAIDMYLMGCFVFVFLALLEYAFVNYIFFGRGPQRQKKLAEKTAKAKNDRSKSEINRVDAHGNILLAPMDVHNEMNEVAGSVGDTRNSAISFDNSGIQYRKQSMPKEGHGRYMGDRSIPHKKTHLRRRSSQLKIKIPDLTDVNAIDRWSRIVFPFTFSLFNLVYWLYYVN

[7] = target: Gamma-aminobutyric acid receptor subunit alpha-1/beta-3/delta (Rattus norvegicus, UniProt P18506+P62813+P63079); test: Modulation of rat […] GABA-A receptor alpha1beta3delta expressed in HEK293 cells in presence of GABA by patch-clamp assay; format: cell-based; in short: as §2
Gamma-aminobutyric acid receptor subunit alpha-1/beta-3/delta, sequence (P18506 whole entry, the tested form may be a part): as the sequence (P18506 whole entry) above
Gamma-aminobutyric acid receptor subunit alpha-1/beta-3/delta, sequence (P62813 whole entry, the tested form may be a part): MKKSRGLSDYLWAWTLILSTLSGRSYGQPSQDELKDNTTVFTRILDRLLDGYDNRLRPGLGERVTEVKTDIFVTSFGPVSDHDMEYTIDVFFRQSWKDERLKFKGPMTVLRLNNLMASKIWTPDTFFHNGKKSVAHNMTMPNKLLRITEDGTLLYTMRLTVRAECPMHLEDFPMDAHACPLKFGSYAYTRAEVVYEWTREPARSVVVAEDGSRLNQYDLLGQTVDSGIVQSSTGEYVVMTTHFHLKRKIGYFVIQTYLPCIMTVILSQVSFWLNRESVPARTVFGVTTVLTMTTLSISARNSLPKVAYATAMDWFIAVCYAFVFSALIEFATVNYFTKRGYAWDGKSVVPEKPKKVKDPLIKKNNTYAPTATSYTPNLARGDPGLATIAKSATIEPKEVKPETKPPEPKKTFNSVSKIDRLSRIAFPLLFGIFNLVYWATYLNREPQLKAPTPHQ
Gamma-aminobutyric acid receptor subunit alpha-1/beta-3/delta, sequence (P63079 whole entry, the tested form may be a part): as the sequence (P63079 whole entry) above

[8] = target: T6, Gamma-aminobutyric acid receptor subunit alpha-6/beta-3/gamma-2 (Rattus norvegicus) (UniProt P18508+P30191+P63079); test: Modulation of rat eGFP-fused GABA-A receptor alpha6beta3gamma2 expressed in HEK293 cells at <= 1 uM in presence of GABA by patch-clamp assay relative to control; format: cell-based
[9] = target: Gamma-aminobutyric acid receptor subunit alpha-1/beta-3 (Rattus norvegicus) (UniProt P62813+P63079); test: Modulation of rat […] GABA-A receptor alpha1beta3 expressed in HEK293 cells at <= 10 uM in presence of GABA by patch-clamp assay relative to control; format: cell-based
In short: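 Whole-cell patch clamp on eGFP-co-transfected HEK 293 cells expressing rat subunits, recorded 48 h post-transfection. KCl/KOH-based pipette solution, pH 7.2. Rising compound concentrations up to 10 µM co-applied with the receptor-specific GABA EC20. Peak currents fitted to a logistic function giving EC50, Hill coefficient and % modulation, mean ± S.E. of n experiments.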

[10] = target: T7, Gamma-aminobutyric acid receptor subunit alpha-4/beta-3/delta (Rattus norvegicus) (UniProt P18506+P28471+P63079); test: Modulation of rat […] GABA-A receptor alpha4beta3delta expressed in HEK293 cells up to 10 uM in presence of GABA by patch-clamp assay relative to control; format: cell-based; in short: as §2
[11] = target: T8, Gamma-aminobutyric acid receptor subunit alpha-4/beta-3 (Rattus norvegicus) (UniProt P28471+P63079); test: Modulation of rat eGFP-fused GABA-A receptor alpha4beta3 expressed in HEK293 cells at <= 1 uM in presence of GABA by patch-clamp assay relative to control; format: cell-based
[12] = target: T8, Gamma-aminobutyric acid receptor subunit alpha-4/beta-3 (Rattus norvegicus); test: Displacement of [3H]EBOB from rat GABA-A receptor alpha4beta3 expressed in HEK293 cell membranes at 20 uM after 90 mins by liquid scintillation counting analysis relative to control
[13] = target: Gamma-aminobutyric acid receptor subunit alpha-6/beta-2/delta (Rattus norvegicus) (UniProt P18506+P30191+P63138); test: Displacement of [3H]EBOB from rat GABA-A receptor alpha6beta2delta expressed in HEK293 cell membranes up to 10 uM after 90 mins by liquid scintillation counting analysis relative to control; in short: as §1
[14] = target: Gamma-aminobutyric acid receptor subunit alpha-6/beta-3 (Rattus norvegicus, UniProt P30191+P63079); test: (§3) Displacement of [3H]EBOB from rat GABA-A receptor alpha6beta3 expressed in HEK293 cell membranes after 90 mins in presence of GABA by liquid scintillation counting analysis
Gamma-aminobutyric acid receptor subunit alpha-6/beta-3, sequence (P30191 whole entry): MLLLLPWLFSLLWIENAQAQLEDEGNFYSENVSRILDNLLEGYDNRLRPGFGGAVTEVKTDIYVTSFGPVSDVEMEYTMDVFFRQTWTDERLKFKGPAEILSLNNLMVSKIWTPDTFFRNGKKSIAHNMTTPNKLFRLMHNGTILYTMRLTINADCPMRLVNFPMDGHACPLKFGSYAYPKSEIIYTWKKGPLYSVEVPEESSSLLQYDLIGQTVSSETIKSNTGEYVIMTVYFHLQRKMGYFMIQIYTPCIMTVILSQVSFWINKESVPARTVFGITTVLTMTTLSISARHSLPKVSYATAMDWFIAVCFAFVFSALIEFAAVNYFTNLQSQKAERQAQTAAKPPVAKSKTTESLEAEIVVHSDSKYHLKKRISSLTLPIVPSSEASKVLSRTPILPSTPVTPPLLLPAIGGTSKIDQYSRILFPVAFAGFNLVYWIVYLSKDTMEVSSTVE
Gamma-aminobutyric acid receptor subunit alpha-6/beta-3, sequence (P63079 whole entry): as the sequence (P63079 whole entry) above

[15] = target: T3, Gamma-aminobutyric acid receptor subunit alpha-6/beta-3 (Rattus norvegicus); test: as §3
[16] = target: T5, Gamma-aminobutyric acid receptor subunit alpha-4/beta-3/gamma-2 (Rattus norvegicus); test: Displacement of [3H]EBOB from rat GABA-A receptor alpha4beta3gamma2 expressed in HEK293 cell membranes at 20 uM after 90 mins by liquid scintillation counting analysis relative to control
[17] = target: T6, Gamma-aminobutyric acid receptor subunit alpha-6/beta-3/gamma-2 (Rattus norvegicus); test: (§4) Displacement of [3H]EBOB from rat GABA-A receptor alpha6beta3gamma2 expressed in HEK293 cell membranes after 90 mins in presence of GABA by liquid scintillation counting analysis
[18] = target: Gamma-aminobutyric acid receptor subunit alpha-6/beta-3/gamma-2 (Rattus norvegicus, UniProt P18508+P30191+P63079); test: as §4
Gamma-aminobutyric acid receptor subunit alpha-6/beta-3/gamma-2, sequence (P18508 whole entry): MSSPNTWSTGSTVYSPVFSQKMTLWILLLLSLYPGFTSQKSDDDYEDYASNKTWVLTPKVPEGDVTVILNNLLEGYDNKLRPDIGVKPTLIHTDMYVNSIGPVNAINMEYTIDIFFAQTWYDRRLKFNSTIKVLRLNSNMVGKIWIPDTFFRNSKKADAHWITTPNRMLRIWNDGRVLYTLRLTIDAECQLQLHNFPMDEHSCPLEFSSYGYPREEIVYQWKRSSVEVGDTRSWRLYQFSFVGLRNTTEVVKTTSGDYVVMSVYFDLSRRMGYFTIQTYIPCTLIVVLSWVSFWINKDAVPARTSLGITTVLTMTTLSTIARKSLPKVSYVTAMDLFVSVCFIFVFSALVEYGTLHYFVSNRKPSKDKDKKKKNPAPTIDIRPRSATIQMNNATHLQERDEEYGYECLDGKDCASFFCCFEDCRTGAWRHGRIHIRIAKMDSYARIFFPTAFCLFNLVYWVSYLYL
Gamma-aminobutyric acid receptor subunit alpha-6/beta-3/gamma-2, sequence (P30191 whole entry): as the sequence (P30191 whole entry) above
Gamma-aminobutyric acid receptor subunit alpha-6/beta-3/gamma-2, sequence (P63079 whole entry): as the sequence (P63079 whole entry) above

[19] = target: GABA A receptor alpha-6/beta-2/gamma-2 (Rattus norvegicus) (UniProt P18508+P30191+P63138); test: Displacement of [3H]EBOB from rat GABA-A receptor alpha6beta2gamma2 expressed in HEK293 cell membranes at 10 uM after 90 mins by liquid scintillation counting analysis relative to control; in short: as §1
[20] = target: T4, Gamma-aminobutyric acid receptor subunit alpha-1/beta-3/delta (Rattus norvegicus); test: Displacement of [3H]EBOB from rat GABA-A receptor alpha1beta3delta expressed in HEK293 cell membranes at 20 uM after 90 mins by liquid scintillation counting analysis relative to control
[21] = target: Gamma-aminobutyric acid receptor subunit alpha-6/beta-2/delta (Rattus norvegicus, UniProt P18506+P30191+P63138); test: Displacement of [3H]EBOB from rat GABA-A receptor alpha6beta2delta expressed in HEK293 cell membranes after 90 mins by liquid scintillation counting analysis; in short: as §1
Gamma-aminobutyric acid receptor subunit alpha-6/beta-2/delta, sequence (P18506 whole entry): as the sequence (P18506 whole entry) above
Gamma-aminobutyric acid receptor subunit alpha-6/beta-2/delta, sequence (P30191 whole entry): as the sequence (P30191 whole entry) above
Gamma-aminobutyric acid receptor subunit alpha-6/beta-2/delta, sequence (P63138 whole entry): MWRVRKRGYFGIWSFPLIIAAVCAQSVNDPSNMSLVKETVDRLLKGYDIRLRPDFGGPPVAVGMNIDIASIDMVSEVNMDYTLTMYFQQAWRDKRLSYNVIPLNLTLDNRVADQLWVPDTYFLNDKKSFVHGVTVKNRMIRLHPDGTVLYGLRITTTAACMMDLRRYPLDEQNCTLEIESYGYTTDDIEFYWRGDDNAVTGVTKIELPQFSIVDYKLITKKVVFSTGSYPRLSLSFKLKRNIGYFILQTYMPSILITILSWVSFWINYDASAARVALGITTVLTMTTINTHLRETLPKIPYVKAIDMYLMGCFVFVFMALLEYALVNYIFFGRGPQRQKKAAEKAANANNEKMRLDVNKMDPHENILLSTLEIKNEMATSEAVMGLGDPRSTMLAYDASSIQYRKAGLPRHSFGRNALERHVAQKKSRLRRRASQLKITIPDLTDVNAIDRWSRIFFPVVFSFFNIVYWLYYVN

[22] = target: T3, Gamma-aminobutyric acid receptor subunit alpha-6/beta-3 (Rattus norvegicus); test: Displacement of [3H]EBOB from rat GABA-A receptor alpha6beta3 expressed in HEK293 cell membranes at 20 uM after 90 mins by liquid scintillation counting analysis relative to control
[23] = target: T9, Gamma-aminobutyric acid receptor subunit alpha-6/beta-3/delta (Rattus norvegicus, UniProt P18506+P30191+P63079); test: Displacement of [3H]EBOB from rat GABA-A receptor alpha6beta3delta expressed in HEK293 cell membranes after 90 mins by liquid scintillation counting analysis; in short: as §1
T9 sequence (P18506 whole entry): as the sequence (P18506 whole entry) above
T9 sequence (P30191 whole entry): as the sequence (P30191 whole entry) above
T9 sequence (P63079 whole entry): as the sequence (P63079 whole entry) above

[24] = target: Gamma-aminobutyric acid receptor subunit alpha-6/beta-2 (Rattus norvegicus) (UniProt P30191+P63138); test: Displacement of [3H]EBOB from rat GABA-A receptor alpha6beta2 expressed in HEK293 cell membranes at 10 uM after 90 mins by liquid scintillation counting analysis relative to control; in short: as §1
[25] = target: T2, Gamma-aminobutyric acid receptor subunit alpha-6/beta-3/delta (Rattus norvegicus); test: (§5) Displacement of [3H]EBOB from rat GABA-A receptor alpha6beta3delta expressed in HEK293 cell membranes after 90 mins in presence of GABA by liquid scintillation counting analysis
[26] = target: T9, Gamma-aminobutyric acid receptor subunit alpha-6/beta-3/delta; test: as §5
[27] = target: T6, Gamma-aminobutyric acid receptor subunit alpha-6/beta-3/gamma-2 (Rattus norvegicus); test: Displacement of [3H]EBOB from rat GABA-A receptor alpha6beta3gamma2 expressed in HEK293 cell membranes up to 10 uM after 90 mins by liquid scintillation counting analysis relative to control; in short: as §1
[28] = target: T1, Gamma-aminobutyric acid receptor subunit alpha-1/beta-3/gamma-2 (Rattus norvegicus); test: Displacement of [3H]EBOB from rat GABA-A receptor alpha1beta3gamma2 expressed in HEK293 cell membranes at 20 uM after 90 mins by liquid scintillation counting analysis relative to control
[29] = target: T7, Gamma-aminobutyric acid receptor subunit alpha-4/beta-3/delta (Rattus norvegicus); test: Displacement of [3H]EBOB from rat GABA-A receptor alpha4beta3delta expressed in HEK293 cell membranes at 20 uM after 90 mins by liquid scintillation counting analysis relative to control

O=C(Nc1c(-c2cccs2)nc2ccccn12)c1ccc(Cl)cc1
Activity [1]: inactive
Imax [2]: 20%
Activity [3]: 588%
Activity [4]: 213%
Activity [5]: inactive
EC50 [6]: 970 nM
EC50 [7]: 860 nM
Activity [8]: inactive
Activity [9]: inactive
Activity [10]: 231%
Activity [11]: inactive

CCCCOc1ccc(C(=O)Nc2c(-c3cccs3)nc3ccc(Br)cn23)cc1
inhibition [12]: inactive
Imax [13]: 54%
IC50 [14]: 4070 nM
Imax [15]: 26%
inhibition [16]: inactive
Imax [17]: 40%
IC50 [18]: 4340 nM
Imax [19]: 13%
inhibition [20]: inactive
IC50 [21]: 2430 nM
inhibition [22]: inactive
IC50 [23]: 2180 nM
inhibition [24]: inactive
Imax [25]: 51%
IC50 [26]: 870 nM
Imax [27]: 10%
inhibition [28]: inactive
inhibition [29]: inactive

— ChEMBL document CHEMBL4190374, “Structure-Function Evaluation of Imidazopyridine Derivatives Selective for δ-Subunit-Containing γ-Aminobutyric Acid Type A (GABAA) Receptors” (J Med Chem, 2018)
